Experimental data: ChEMBL document CHEMBL2424521, “Long-lasting inhibition of EGFR autophosphorylation in A549 tumor cells by intracellular accumulation of non-covalent inhibitors” (Bioorg Med Chem Lett, 2013)
Active and inactive are the calls of the source. The calls are words filed in the database; no cut-off is given here.

Assays:
[1] = system: A549; assay: Cellular uptake in human A549 cells incubated for 1 hr followed by compound washout measured after 8 hrs by HPLC-MS/MS analysis; assay type: ADME, cell-based; details: a549, 1 h
In short: (§1)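 A549 cells (wild-type EGFR) exposed to 1 µM extracellular compound for 1 h; intracellular content quantified by HPLC-ESI-MS/MS immediately after or 8 h after removal of compound (drug-free incubation) as pmol/mg protein; converted to µM using average cell volume per mg protein estimated from equilibrium distribution of 3-O-methyl-D-[1-³H]glucose in A549 cells.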

[2] = system: A549; assay: Cellular uptake in human A549 cells incubated for 1 hr followed by compound washout measured at 1 hr by HPLC-MS/MS analysis; assay type: ADME, cell-based; details: a549, 1 h; in short: as §1
[3] = Percentage unbound in human A549 cells at 1 uM after 4 hrs by equilibrium dialysis method; assay type: ADME, cell-based
[4] = target: T1, Epidermal growth factor receptor (Homo sapiens, UniProt P00533); assay: Inhibition of wild type EGFR autophosphorylation in human A549 cells incubated for 1 hr followed by compound washout measured at 1 hr by Western blot analysis; assay type: cell-based
[5] = target: T1, Epidermal growth factor receptor; details: A549, at 1 µM
[6] = target: T1, Epidermal growth factor receptor; assay: Inhibition of wild type EGFR autophosphorylation in human A549 cells incubated for 1 hr followed by compound washout measured after 8 hrs by Western blot analysis; assay type: cell-based
[7] = target: T1, Epidermal growth factor receptor
[8] = Stability of the compound in human A549 cell lysates up to 24 hrs in presence of cysteine; assay type: physicochemical; details: a549, 24 h
In short: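 Compound incubated with A549 cell lysate plus molar excess of cysteine as trapping reagent; cysteine conjugate formation monitored by HPLC–MS for up to 24 h.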

[9] = target: T1, Epidermal growth factor receptor; details: at 1 µM
[10] = target: T1, Epidermal growth factor receptor; assay: Inhibition of wild type EGFR autophosphorylation in human A549 cells at 1 uM incubated for 1 hr followed by compound washout measured after 8 hrs by Western blot analysis; assay type: cell-based
In short: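 A549 cells expressing wild-type EGFR treated 1 h with inhibitor at 1 µM, then washed with drug-free medium; EGFR autophosphorylation in intact cells read by Western blot 8 h after compound removal; percent inhibition as mean of at least two independent experiments ± SEM.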

T1 sequence (P00533 whole entry): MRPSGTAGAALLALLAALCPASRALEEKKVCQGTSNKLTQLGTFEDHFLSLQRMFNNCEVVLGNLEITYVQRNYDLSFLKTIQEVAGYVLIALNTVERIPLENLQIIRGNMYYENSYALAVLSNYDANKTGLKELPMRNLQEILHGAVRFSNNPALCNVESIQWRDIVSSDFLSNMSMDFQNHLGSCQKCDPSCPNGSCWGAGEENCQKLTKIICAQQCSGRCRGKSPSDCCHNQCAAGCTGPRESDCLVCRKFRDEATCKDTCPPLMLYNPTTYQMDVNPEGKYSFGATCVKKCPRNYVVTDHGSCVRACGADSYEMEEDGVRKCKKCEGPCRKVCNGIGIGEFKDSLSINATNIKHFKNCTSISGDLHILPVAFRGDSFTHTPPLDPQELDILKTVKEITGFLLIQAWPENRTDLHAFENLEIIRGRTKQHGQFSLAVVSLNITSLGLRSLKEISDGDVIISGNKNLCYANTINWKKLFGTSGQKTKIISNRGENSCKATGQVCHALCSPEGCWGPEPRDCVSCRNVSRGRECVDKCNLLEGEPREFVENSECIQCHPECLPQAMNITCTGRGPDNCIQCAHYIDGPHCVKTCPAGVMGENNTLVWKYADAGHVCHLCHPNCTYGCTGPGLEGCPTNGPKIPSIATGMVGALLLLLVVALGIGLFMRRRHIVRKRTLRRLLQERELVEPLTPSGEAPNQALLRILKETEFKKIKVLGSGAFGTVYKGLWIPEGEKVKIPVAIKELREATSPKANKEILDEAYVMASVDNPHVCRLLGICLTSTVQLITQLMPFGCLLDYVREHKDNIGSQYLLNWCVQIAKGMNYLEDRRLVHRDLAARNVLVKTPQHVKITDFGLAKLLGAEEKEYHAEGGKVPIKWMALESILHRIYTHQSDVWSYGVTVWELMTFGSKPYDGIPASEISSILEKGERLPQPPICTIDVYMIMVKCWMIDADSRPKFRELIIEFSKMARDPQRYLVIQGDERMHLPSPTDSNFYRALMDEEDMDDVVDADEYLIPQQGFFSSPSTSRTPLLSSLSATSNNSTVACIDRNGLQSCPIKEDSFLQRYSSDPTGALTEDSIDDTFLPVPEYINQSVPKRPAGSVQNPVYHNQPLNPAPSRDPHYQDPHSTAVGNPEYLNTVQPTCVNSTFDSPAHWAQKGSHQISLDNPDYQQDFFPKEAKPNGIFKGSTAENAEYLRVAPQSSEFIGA

Drug uptake [1] [µM] | Drug uptake [2] [µM] | fraction unbound at 4 h, 1 µM [3] | IC50 [4] [nM] | inhibition [5] [%] | IC50 [6] [nM] | IC50 [7] [nM] | Stability [8] | inhibition [9] | inhibition [10] [%] | SMILES
< 0.05 | < 0.05 |  |  |  |  |  |  |  |  | C=CC(=O)Nc1ccc2ncnc(Nc3cccc(Br)c3)c2c1
< 0.05 | 26 |  |  |  |  |  |  |  |  | CN(C)CCC(=O)Nc1ccc2ncnc(Nc3cccc(Br)c3)c2c1
2.3 | 271 | 0.322 |  |  |  |  |  |  |  | COc1cc2ncnc(Nc3ccc(F)c(Cl)c3)c2cc1OCCCN1CCOCC1 [GEFITINIB]
7.2 | 147 | 0.157 | 5.7 | 98 | 13.5 | 0.63 | Stable | inactive | 96 | O=C(CCCN1CCCCC1)Nc1ccc2ncnc(Nc3cccc(Br)c3)c2c1
0.7 | 72 |  |  |  |  |  | Stable |  |  | O=C(CCOc1ccccc1)Nc1ccc2ncnc(Nc3cccc(Br)c3)c2c1
105 | 324 | 0.077 | 1.7 | 95 | 14.1 | 0.41 |  |  | 90 | Brc1cccc(Nc2ncnc3ccc(NCCCN4CCCCC4)cc23)c1
< 0.05 | 13 |  |  |  |  |  |  |  |  | Nc1ccc2ncnc(Nc3cccc(Br)c3)c2c1
3.6 | 240 |  |  |  |  |  | Stable |  |  | O=C(COc1c(F)c(F)c(F)c(F)c1F)Nc1ccc2ncnc(Nc3cccc(Br)c3)c2c1
